In ChEMBL document CHEMBL1140366, “Novel P1 chain-extended HIV protease inhibitors possessing potent anti-HIV activity and remarkable inverse antiviral resistance profiles” (Bioorg Med Chem Lett, 2005):

Legend:
[1] = test system: Human immunodeficiency virus; assay: Inhibitory concentration against wild type Human immuno deficiency virus (HXB2) was determined in an MT-4 cell line; assay type: functional, organism-based; details: Human immunodeficiency virus 1, MT4
[2] = test system: Human immunodeficiency virus; assay: Inhibitory concentration against protease inhibitor-resistant mutant Human immuno deficiency virus (D545701) was determined in an MT-4 cell line; details: Human immunodeficiency virus 1, MT4
[3] = test system: Human immunodeficiency virus; assay: Inhibitory concentration against protease inhibitor-resistant mutant Human immuno deficiency virus (EP13) was determined in an MT-4 cell line; details: Human immunodeficiency virus 1, MT4
[4] = test system: Canis lupus familiaris; assay: Bioavailability in dog at 0.5 mg/kg dose; assay type: functional, organism-based
[5] = test system: Canis lupus familiaris; assay: Clearance in dogs at 0.5 mg/kg dose; assay type: functional, organism-based; set-up: dose 0.5 mg/kg
[6] = test system: Rattus norvegicus; assay: Clearance in rats at 1.0 mg/kg iv dose; assay type: functional, organism-based; set-up: dose 1 mg/kg
[7] = test system: Rattus norvegicus; assay: Bioavailability in rats at 1.0 mg/kg iv dose; assay type: functional, organism-based
[8] = test system: Canis lupus familiaris; assay: Half life in dogs at 0.5 mg/kg iv dose; assay type: functional, organism-based; set-up: dose 0.5 mg/kg
[9] = test system: Rattus norvegicus; assay: Half life in rat was determined at a dose 1.0 mg/kg; assay type: functional, organism-based; set-up: dose 1 mg/kg
[10] = test system: Rattus norvegicus; assay: Bioavailability of the compound in rat was determined; Dose at 1.0 mg/kg; assay type: functional, organism-based
[11] = test system: Canis lupus familiaris; assay: Half life in dogs at 0.5 mg/kg iv dose co-administered with ritonavir 4.0 mg/kg; assay type: functional, organism-based
[12] = test system: Canis lupus familiaris; assay: Bioavailability in dog at 0.5 mg/kg dose co-administered with 4.0 mg/kg ritonavir; assay type: functional, organism-based
In short: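 Ritonavir-boosted bioavailability was calculated as the oral AUC with co-administered ritonavir divided by the IV AUC without ritonavir.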

[13] = test system: Canis lupus familiaris; assay: Clearance in dogs at 0.5 mg/kg iv dose; assay type: functional, organism-based; set-up: dose 0.5 mg/kg

| SMILES | IC50 [1] [nM] | IC50 [2] [nM] | IC50 [3] [nM] | other results |
| --- | --- | --- | --- | --- |
| COC(=O)NCCCCC(C)(C)CN(C[C@@H](O)[C@H](Cc1ccccc1)NC(=O)O[C@H]1CO[C@H]2OCC[C@H]21)S(=O)(=O)c1ccc2c(c1)OCO2 | 2.2 | 15 | 19 |  |
| CC(C)CN(C[C@@H](O)[C@H](Cc1ccc(OCCCNS(C)(=O)=O)cc1)NC(=O)O[C@H]1CO[C@H]2OCC[C@H]21)S(=O)(=O)c1ccc2c(c1)OCO2 | 41 | 21 | 20 |  |
| Cc1c(O)cccc1C(=O)N[C@@H](CSc1ccccc1)[C@H](O)CN1C[C@H]2CCCC[C@H]2C[C@H]1C(=O)NC(C)(C)C [NELFINAVIR] | 320 | > 1000 | 450 |  |
| CC(C)CN(C[C@@H](O)[C@H](Cc1ccc(OCCCCNC(=O)N(C)C)cc1)NC(=O)O[C@H]1CO[C@H]2OCC[C@H]21)S(=O)(=O)c1ccc2c(c1)OCO2 | 65 | 32 | 22 |  |
| COC(=O)N[C@H](C(=O)N[C@@H](Cc1ccccc1)[C@@H](O)CN(Cc1ccc(-c2ccccn2)cc1)NC(=O)[C@@H](NC(=O)OC)C(C)(C)C)C(C)(C)C [ATAZANAVIR] | 25 | 70 | 93 |  |
| Cc1cccc(C)c1OCC(=O)N[C@@H](Cc1ccccc1)[C@@H](O)C[C@H](Cc1ccccc1)NC(=O)[C@H](C(C)C)N1CCCNC1=O [LOPINAVIR] | 40 | > 1000 | 400 |  |
| CNC(=O)NCCCCOc1ccc(C[C@H](NC(=O)O[C@H]2CO[C@H]3OCC[C@H]32)[C@H](O)CN(CC(C)C)S(=O)(=O)c2ccc3c(c2)OCO3)cc1 | 60 | 22 | 26 |  |
| CC(C)CN(C[C@@H](O)[C@H](Cc1ccc(OCCCNC(=O)N(C)C)cc1)NC(=O)O[C@H]1CO[C@H]2OCC[C@H]21)S(=O)(=O)c1ccc2c(c1)OCO2 | 25 | 11 | 11 |  |
| CC(C)CN(C[C@@H](O)[C@H](Cc1ccc(OCCCN)cc1)NC(=O)O[C@H]1CO[C@H]2OCC[C@H]21)S(=O)(=O)c1ccc2c(c1)OCO2 | 67 | 65 | 50 |  |
| CC(=O)NCCCCOc1ccc(C[C@H](NC(=O)O[C@H]2CO[C@H]3OCC[C@H]32)[C@H](O)CN(CC(C)C)S(=O)(=O)c2ccc3c(c2)OCO3)cc1 | 39 | 16 | 13 |  |
| CC(C)CN(C[C@@H](O)[C@H](Cc1ccc(OCCNC(=O)N(C)C)cc1)NC(=O)O[C@H]1CO[C@H]2OCC[C@H]21)S(=O)(=O)c1ccc2c(c1)OCO2 | 37 | 11 | 9.1 |  |
| CC(=O)NCCOc1ccc(C[C@H](NC(=O)O[C@H]2CO[C@H]3OCC[C@H]32)[C@H](O)CN(CC(C)C)S(=O)(=O)c2ccc3c(c2)OCO3)cc1 | 140 | 53 | 52 |  |
| CC(C)CN(C[C@@H](O)[C@H](Cc1ccc(OCCN)cc1)NC(=O)O[C@H]1CO[C@H]2OCC[C@H]21)S(=O)(=O)c1ccc2c(c1)OCO2 | 180 | 130 | 150 |  |
| CC(=O)NCCCOc1ccc(C[C@H](NC(=O)O[C@H]2CO[C@H]3OCC[C@H]32)[C@H](O)CN(CC(C)C)S(=O)(=O)c2ccc3c(c2)OCO3)cc1 | 57 | 20 | 18 |  |
| CC(C)CN(C[C@@H](O)[C@H](Cc1ccc(OCCCCN)cc1)NC(=O)O[C@H]1CO[C@H]2OCC[C@H]21)S(=O)(=O)c1ccc2c(c1)OCO2 | 15 | 28 | 14 |  |
| CNC(=O)NCCOc1ccc(C[C@H](NC(=O)O[C@H]2CO[C@H]3OCC[C@H]32)[C@H](O)CN(CC(C)C)S(=O)(=O)c2ccc3c(c2)OCO3)cc1 | 200 | 130 | 131 |  |
| CC(C)CN(C[C@@H](O)[C@H](Cc1ccc(OCCCCNS(C)(=O)=O)cc1)NC(=O)O[C@H]1CO[C@H]2OCC[C@H]21)S(=O)(=O)c1ccc2c(c1)OCO2 | 15 | 9.2 | 5.9 |  |
| COC(=O)NCCCCOc1ccc(C[C@H](NC(=O)O[C@H]2CO[C@H]3OCC[C@H]32)[C@H](O)CN(CC(C)C)S(=O)(=O)c2ccc3c(c2)OCO3)cc1 | 2.6 | 6.6 | 2.6 |  |
| COC(=O)NCCCOc1ccc(C[C@H](NC(=O)O[C@H]2CO[C@H]3OCC[C@H]32)[C@H](O)CN(CC(C)C)S(=O)(=O)c2ccc3c(c2)OCO3)cc1 | 2.8 | 7.1 | 2.6 | bioavailability [4]: 1%; CL (mL.min-1.kg-1) [5]: 0.5; CL (mL.min-1.kg-1) [6]: 0.717; bioavailability [7]: 3%; T1/2 [8]: 66 min; T1/2 [9]: 12 min |
| CNC(=O)NCCCOc1ccc(C[C@H](NC(=O)O[C@H]2CO[C@H]3OCC[C@H]32)[C@H](O)CN(CC(C)C)S(=O)(=O)c2ccc3c(c2)OCO3)cc1 | 119 | 43 | 56 |  |
| CC(C)(C)NC(=O)[C@@H]1CN(Cc2cccnc2)CCN1C[C@@H](O)C[C@@H](Cc1ccccc1)C(=O)N[C@H]1c2ccccc2C[C@H]1O [INDINAVIR] | 50 | 440 | 330 |  |
| CC(C)CN(C[C@@H](O)[C@H](Cc1ccc(OCCNS(C)(=O)=O)cc1)NC(=O)O[C@H]1CO[C@H]2OCC[C@H]21)S(=O)(=O)c1ccc2c(c1)OCO2 | 62 | 20 | 9.1 |  |
| COC(=O)NCCOc1ccc(C[C@H](NC(=O)O[C@H]2CO[C@H]3OCC[C@H]32)[C@H](O)CN(CC(C)C)S(=O)(=O)c2ccc3c(c2)OCO3)cc1 | 3 | 7.1 | 2.9 | bioavailability [10]: 1%; T1/2 [11]: 36 min; bioavailability [4]: 0%; bioavailability [12]: 33%; CL (mL.min-1.kg-1) [6]: 0.917; T1/2 [9]: 96 min; CL (mL.min-1.kg-1) [13]: 1.13 |
| CC(C)CN(C[C@@H](O)[C@H](Cc1ccccc1)NC(=O)O[C@H]1CCOC1)S(=O)(=O)c1ccc(N)cc1 [AMPRENAVIR] | 130 | > 1000 | 440 |  |
